In paper PMC3954597 (Biochemistry, 2014):

Experiments:
Format in all cases: biochemical
[1] = biological target: T1, PTP1B (Homo sapiens, UniProt P18031); experiment: PTP assay, wild-type PTP1B; details: for kcat/KM x10^6: WT catalytic domain aa 1–321, 100 mM HEPES pH 7.4, monitored at 282 nm
T1 sequence (P18031 1-321): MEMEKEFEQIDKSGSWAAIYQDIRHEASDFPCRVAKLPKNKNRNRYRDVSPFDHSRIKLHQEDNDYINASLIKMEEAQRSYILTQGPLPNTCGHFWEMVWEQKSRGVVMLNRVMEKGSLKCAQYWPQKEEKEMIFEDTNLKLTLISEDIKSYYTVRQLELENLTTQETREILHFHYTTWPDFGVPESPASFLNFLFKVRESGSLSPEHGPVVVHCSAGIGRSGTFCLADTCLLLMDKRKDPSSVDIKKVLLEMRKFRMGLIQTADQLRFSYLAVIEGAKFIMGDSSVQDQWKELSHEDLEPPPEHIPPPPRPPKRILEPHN
How it was run: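 E. coli-expressed catalytic domains were used: wild-type, R24M or R47E PTP1B (aa 1–321), and SHP-1 (aa 205–595). Reactions started with PTP (0.5–20000 nM final) and dephosphorylation was monitored continuously at 282 nm. kcat, KM and kcat/KM came from initial-rate fits (Michaelis–Menten, or V = kcat[E][S]/KM when KM >> [S]) or from fits of progress curves.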

[2] = biological target: T2, PTPRO (Homo sapiens, UniProt Q16827); experiment: PTP assay, PTPRO; details: for Km / kcat / kcat/KM x10^6: catalytic domain, 100 mM HEPES pH 7.4, monitored at 282 nm
T2 sequence (Q16827 938-1195 limits assumed): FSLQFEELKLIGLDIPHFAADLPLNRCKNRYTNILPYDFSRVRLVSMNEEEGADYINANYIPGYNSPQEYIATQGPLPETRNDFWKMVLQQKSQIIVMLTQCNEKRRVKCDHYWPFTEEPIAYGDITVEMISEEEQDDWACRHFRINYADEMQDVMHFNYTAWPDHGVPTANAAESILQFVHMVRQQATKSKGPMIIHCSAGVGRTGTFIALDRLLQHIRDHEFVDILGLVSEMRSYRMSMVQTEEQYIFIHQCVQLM

[3] = biological target: PTPRB (Homo sapiens, UniProt P23467); experiment: PTP assay, PTPRB; details: for Km / kcat / kcat/KM x10^6: catalytic domain, 100 mM HEPES pH 7.4, monitored at 282 nm
PTPRB, sequence (P23467 1686-1971): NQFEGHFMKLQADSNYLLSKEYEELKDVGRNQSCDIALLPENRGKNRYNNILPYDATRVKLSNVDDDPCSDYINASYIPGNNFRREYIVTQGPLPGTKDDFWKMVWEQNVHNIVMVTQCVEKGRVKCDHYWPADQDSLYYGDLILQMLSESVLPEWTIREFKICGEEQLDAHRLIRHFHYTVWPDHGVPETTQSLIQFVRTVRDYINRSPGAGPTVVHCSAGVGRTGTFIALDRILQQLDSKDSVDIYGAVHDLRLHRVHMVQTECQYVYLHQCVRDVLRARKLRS

[4] = biological target: T3, TCPTP (Homo sapiens, UniProt P17706); experiment: PTP assay, TCPTP
T3 sequence (P17706 1-314): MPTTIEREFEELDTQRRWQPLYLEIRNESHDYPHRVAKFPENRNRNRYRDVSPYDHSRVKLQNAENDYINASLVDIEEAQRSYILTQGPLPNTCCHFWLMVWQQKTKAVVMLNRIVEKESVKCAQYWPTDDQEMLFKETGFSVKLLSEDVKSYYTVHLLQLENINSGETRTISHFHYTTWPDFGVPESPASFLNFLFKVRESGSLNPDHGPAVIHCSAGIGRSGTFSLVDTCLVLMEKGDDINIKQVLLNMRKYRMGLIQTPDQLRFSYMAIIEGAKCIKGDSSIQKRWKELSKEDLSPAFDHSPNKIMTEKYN

[5] = biological target: T4, PTPH1 (Homo sapiens, UniProt P26045); experiment: PTP assay, PTPH1; details: for Km / kcat / kcat/KM x10^6: catalytic domain, 100 mM HEPES pH 7.4, monitored at 282 nm
T4 sequence (P26045 628-909): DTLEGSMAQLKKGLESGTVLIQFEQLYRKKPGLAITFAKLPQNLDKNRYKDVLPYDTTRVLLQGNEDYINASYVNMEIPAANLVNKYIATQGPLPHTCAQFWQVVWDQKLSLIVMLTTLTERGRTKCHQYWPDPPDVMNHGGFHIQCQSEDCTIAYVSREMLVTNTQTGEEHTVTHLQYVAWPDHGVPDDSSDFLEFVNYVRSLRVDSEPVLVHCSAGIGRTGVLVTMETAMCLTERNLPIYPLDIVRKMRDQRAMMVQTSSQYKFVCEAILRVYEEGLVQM

[6] = biological target: PTPRA (Homo sapiens, UniProt P18433); experiment: PTP assay, PTPRA
How it was run: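 His-tagged PTPRA catalytic domain (aa 224–802), expressed in E. coli. Dephosphorylation was followed continuously at 282 nm (Δε = 1102 M−1 cm−1). Initial rates were fitted to Michaelis-Menten or V = kcat[E][S]/KM, or full progress curves were fitted to depletion.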

[7] = biological target: T5, SHP-2 (Homo sapiens, UniProt Q06124); experiment: PTP assay, SHP-2; details: catalytic domain; 100 mM HEPES pH 7.4; monitored at 282 nm
T5 sequence (Q06124 199-593): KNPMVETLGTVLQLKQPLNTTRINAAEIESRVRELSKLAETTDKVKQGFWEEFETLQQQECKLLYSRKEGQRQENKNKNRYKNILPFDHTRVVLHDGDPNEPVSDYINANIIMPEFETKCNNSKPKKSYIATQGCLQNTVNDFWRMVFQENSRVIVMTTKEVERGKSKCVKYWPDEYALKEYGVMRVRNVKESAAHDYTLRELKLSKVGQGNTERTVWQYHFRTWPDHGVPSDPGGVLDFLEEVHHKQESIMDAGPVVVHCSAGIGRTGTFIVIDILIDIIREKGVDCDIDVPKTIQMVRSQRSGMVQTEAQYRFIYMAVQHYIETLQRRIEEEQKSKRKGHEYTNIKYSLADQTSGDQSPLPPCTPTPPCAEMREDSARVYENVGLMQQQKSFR
How it was run: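 His-tagged catalytic domains were made in E. coli: PTPD2 aa 876–1187 and PTPRC aa 620–1236 with N-terminal tags, PTPD1 aa 875–1174 and SHP-2 aa 199–593 with C-terminal tags. Enzyme was added at 0.5–20000 nM final. A282 (Δε 1102 M−1 cm−1) was followed. Constants came from Michaelis–Menten fits of initial rates (<60 s), or from fits of progress curves run to substrate depletion.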

[8] = kcat/KM of neutral peptide over basic Ac-YRKRFpYRYKF-NH2
[9] = catalytic domain, 100 mM HEPES pH 7.4, monitored at 282 nm
[10] = kcat/KM of acidic peptide over basic Ac-YRKRFpYRYKF-NH2
[11] = kcat/KM of acidic peptide over neutral Ac-SASASpYSASA-NH2

Substance | kcat/KM x10^6 [1] | Km [2] [µM] | kcat [2] [s⁻¹] | kcat/KM x10^6 [2] | Km [3] [µM] | kcat [3] [s⁻¹] | kcat/KM x10^6 [3] | kcat/KM x10^6 [4, 9] | Km [5] [µM] | kcat [5] [s⁻¹] | kcat/KM x10^6 [5] | kcat/KM x10^6 [6, 9] | further results
Ac-SASASpYSASA-NH2 | 2.3 x10^6 M^−1 s^−1 | 250 ± 10 | 240 ± 8 | 0.94 x10^6 M^−1 s^−1 | 26 ± 1 | 56 ± 2 | 2.2 x10^6 M^−1 s^−1 | 1.7 x10^6 M^−1 s^−1 | 5.8 ± 0.7 | 2.5 ± 0.2 | 0.44 x10^6 M^−1 s^−1 | 0.023 x10^6 M^−1 s^−1 | kcat/KM x 10^7 ([1]; WT PTP1B aa 1–321, pH 7.4): 0.23 x 10^7 M^−1 s^−1; Neutral/Basic ratio of kcat/KM values [1, 8]: 61; Neutral/Basic ratio of kcat/KM values [2, 8]: 18; Neutral/Basic ratio of kcat/KM values [3, 8]: 77; Km [4, 9]: 10 ± 1 µM; kcat [4, 9]: 17 ± 2 s⁻¹; Neutral/Basic ratio of kcat/KM values [4, 8]: 53; Neutral/Basic ratio of kcat/KM values [6, 8]: 0.5
Ac-YDEDFpYDYEF-NH2 | 55 x10^6 M^−1 s^−1 | 5.7 ± 0.8 | 200 ± 10 | 35 x10^6 M^−1 s^−1 | 1.8 ± 0.4 | 55 ± 2 | 31 x10^6 M^−1 s^−1 |  | 0.28 ± 0.02 | 2.4 ± 0.06 | 8.8 x10^6 M^−1 s^−1 | 0.075 x10^6 M^−1 s^−1 | Acidic/Basic ratio of kcat/KM values [1, 10]: 1500; Acidic/Neutral ratio of kcat/KM values [1, 11]: 24; Acidic/Basic ratio of kcat/KM values [2, 10]: 660; Acidic/Neutral ratio of kcat/KM values [2, 11]: 37; Acidic/Basic ratio of kcat/KM values [3, 10]: 1100; Acidic/Neutral ratio of kcat/KM values [3, 11]: 14; Acidic/Basic ratio of kcat/KM values [5, 10]: 2600; Acidic/Neutral ratio of kcat/KM values [5, 11]: 20; Km [6, 9]: 260 ± 30 µM; kcat [6, 9]: 19 ± 0.6 s⁻¹; Acidic/Basic ratio of kcat/KM values [6, 10]: 2; Acidic/Neutral ratio of kcat/KM values [6, 11]: 3
Ac-YRKRFpYRYKF-NH2 | 0.037 x10^6 M^−1 s^−1 |  |  | 0.053 x10^6 M^−1 s^−1 |  |  | 0.028 x10^6 M^−1 s^−1 | 0.032 x10^6 M^−1 s^−1 |  |  | 0.0033 x10^6 M^−1 s^−1 | 0.045 x10^6 M^−1 s^−1 | kcat/KM x10^6 [7]: 0.00015 x10^6 M^−1 s^−1
